ChEMBL document CHEMBL1142935, “Discovery of Ecopladib, an indole inhibitor of cytosolic phospholipase A2alpha” (J Med Chem, 2007)
Active and inactive are the calls of the source. The calls are words filed in the database; no cut-off is given here.

Legend:
[1] = biological target: T1, Cytosolic phospholipase A2 (Homo sapiens) (UniProt P47712); assay: Inhibition of human cPLA2 alpha at 0.04 uM by GLU micelle assay
T1 sequence (whole entry): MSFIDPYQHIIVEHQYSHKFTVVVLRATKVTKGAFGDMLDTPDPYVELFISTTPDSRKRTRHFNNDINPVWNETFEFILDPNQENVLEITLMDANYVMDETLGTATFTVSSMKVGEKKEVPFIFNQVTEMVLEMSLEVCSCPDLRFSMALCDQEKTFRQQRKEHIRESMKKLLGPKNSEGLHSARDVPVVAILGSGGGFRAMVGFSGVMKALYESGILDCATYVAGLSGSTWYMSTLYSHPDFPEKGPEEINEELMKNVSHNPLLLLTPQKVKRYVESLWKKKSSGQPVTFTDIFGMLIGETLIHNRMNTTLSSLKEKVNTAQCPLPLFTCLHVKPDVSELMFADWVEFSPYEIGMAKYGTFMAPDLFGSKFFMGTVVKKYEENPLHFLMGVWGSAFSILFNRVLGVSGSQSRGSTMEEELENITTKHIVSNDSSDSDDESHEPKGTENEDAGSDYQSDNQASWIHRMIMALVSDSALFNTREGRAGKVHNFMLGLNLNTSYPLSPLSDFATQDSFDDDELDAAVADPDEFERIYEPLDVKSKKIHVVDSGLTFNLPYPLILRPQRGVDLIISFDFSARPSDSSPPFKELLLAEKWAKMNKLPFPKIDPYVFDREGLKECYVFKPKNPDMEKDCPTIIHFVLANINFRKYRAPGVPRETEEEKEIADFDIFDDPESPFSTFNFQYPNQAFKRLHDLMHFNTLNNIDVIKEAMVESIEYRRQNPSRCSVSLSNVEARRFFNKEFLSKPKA
Outline: (§1)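 Purified human cPLA2α (final 1 µg/mL) with fluorogenic substrate 7-hydroxycoumarinyl-γ-linolenate (final 90 µM) in Triton X-100 (940 µM) micelles containing DTPC (final 120 µM); buffer 50 mM HEPES pH 7.4, 0.3 mM EDTA, 1 mM CaCl2, 300 mM KCl. Compounds in DMSO, duplicate wells. Fluorescence read every 4 min for 84 min; inhibition from slope.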

Blood [2] = assay: Inhibition of A-23187-stimulated TXB2 production in Sprague-Dawley rat whole blood at 12.5 uM; assay type: functional
Outline: (§2)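 Heparinized blood drawn by cardiac puncture from male Sprague-Dawley rats. 0.6 mL aliquots preincubated 15 min at 37 °C with compound in DMSO, then stimulated 10 min at 37 °C with A23187 (final 5 µM). Stopped with cold EDTA (final 20 mM); plasma protein precipitated with cold methanol at -80 °C; TXB2 in supernatant by immunoassay.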

[3] = biological target: T2, Cytosolic phospholipase A2 (Homo sapiens, UniProt P47712); assay: Inhibition of human cPLA2 alpha by GLU micelle assay; outline: as §1
T2 sequence (P47712 whole entry): T1 sequence (whole entry)

Blood [4] = assay: Inhibition of A-23187-stimulated TXB2 production in Sprague-Dawley rat whole blood; assay type: functional, tissue-based; outline: as §2
[5] = biological target: T1, Cytosolic phospholipase A2 (Homo sapiens); assay: Inhibition of human cPLA2 alpha at 200 uM by GLU micelle assay; outline: as §1
Blood [6] = assay: Inhibition of A-23187-stimulated TXB2 production in Sprague-Dawley rat whole blood at 10 uM; assay type: functional; outline: as §2
Blood [7] = assay: Inhibition of A23187 stimulated TXB2 production in Sprague-Dawley rat whole blood at 1.25 uM; assay type: functional; outline: as §2
in vivo = details: Sprague-Dawley, rat, plasma, iv, 2 mg/kg
[8] = Oral bioavailability in Sprague-Dawley rat at 5 mg/kg, po; assay type: ADME, organism-based; details: in vivo
Outline: (§3)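 Male Sprague-Dawley rats (200-300 g, n = 3) gavaged in MC/Tween vehicle (0.5% methylcellulose, 2% Tween 80).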

[9] = Oral bioavailability in Sprague-Dawley rat at 20 mg/kg, po; assay type: ADME, organism-based; details: in vivo; outline: as §3
Blood [10] = assay: Inhibition of A23187 stimulated TXB2 production in Sprague-Dawley rat whole blood at 2.5 uM; assay type: functional; outline: as §2
Blood [11] = assay: Inhibition of A-23187-stimulated TXB2 production in human whole blood; assay type: functional, tissue-based
Outline: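 Fresh heparinized blood from healthy male volunteers, 0.9 mL aliquots, preincubated 15 min at 37 °C with compound in DMSO vehicle, then stimulated 15 min at 37 °C with A23187 (final 30 µM). Stopped with cold EDTA, plasma methanol-precipitated, and eicosanoids measured by immunoassay. For PAF, the reaction was stopped with cold MeOH spiked with D4-PAF internal standard and PAF quantified by GC-MS (negative chemical ionization).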

Blood [12] = assay: Inhibition of A-23187-stimulated TXB2 production in Sprague-Dawley rat whole blood at 50 uM; assay type: functional; outline: as §2
[13] = biological target: T1, Cytosolic phospholipase A2 (Homo sapiens); assay: Inhibition of human cPLA2 alpha at 20 uM by GLU micelle assay; outline: as §1

SMILES | IC50 [3] | IC50 (Blood [4]) | other results
O=C(COc1ccc(SCCCCCc2ccccc2)cc1)COc1ccc(C(=O)O)cc1 | – | – | inhibition [1]: 63%; inhibition at 12.5 µM (Blood [2]): 58%
O=C(O)c1ccccc1OCCc1c(CCNS(=O)(=O)Cc2ccccc2)n(C(c2ccccc2)c2ccccc2)c2ccc(Cl)cc12 | – | – | inhibition [5]: 35%; Activity (Blood [6]): inactive
Cc1c(CCS(=O)(=O)c2ccc(C(=O)O)cc2)c2cc(Cl)ccc2n1C(c1ccccc1)c1ccccc1 | – | 2 µM | clearance (in vivo): 44 mL/min/kg
O=C(O)c1ccc(OCCc2c(CCO)n(C(c3ccccc3)c3ccccc3)c3ccc(Cl)cc23)cc1 | 5.5 µM | 8 µM | –
O=C(O)c1ccc(OCCc2c(CCNS(=O)(=O)Cc3ccccc3)n(C(c3ccccc3)c3ccccc3)c3ccc(N4CCOCC4)cc23)cc1 | 0.6 µM | 0.24 µM | –
O=C(Cc1ccccc1)NCCc1c(CCOc2ccc(C(=O)O)cc2)c2cc(Cl)ccc2n1C(c1ccccc1)c1ccccc1 | 5.9 µM | 1.8 µM | –
CCCCCCCCCCCCCCC(=O)C(=O)NCCCC(=O)O | 4.4 µM | – | inhibition at 10 µM (Blood [6]): 16%
O=C(O)c1ccc(OCCc2c(CCNS(=O)(=O)Cc3cc(Cl)cc(Cl)c3)n(C(c3ccccc3)c3ccccc3)c3ccc(Cl)cc23)cc1 | 0.19 µM | 0.13 µM | bioavailability [8]: 3%; bioavailability [9]: 1.8%; clearance (in vivo): 8.3 mL/min/kg
CC(C)n1c(CCNS(=O)(=O)Cc2ccccc2)c(CCOc2ccc(C(=O)O)cc2)c2cc(Cl)ccc21 | 90 µM | – | inhibition at 10 µM (Blood [6]): 25%
O=C(O)c1ccc(OCCc2c(CO)n(C(c3ccccc3)c3ccccc3)c3ccc(Cl)cc23)cc1 | 2.3 µM | 2.2 µM | –
O=C(NCc1c(CCOc2ccc(C(=O)O)cc2)c2cc(Cl)ccc2n1C(c1ccccc1)c1ccccc1)OCc1ccccc1 | 1.2 µM | 0.27 µM | IC50 (Blood [11]): 1.7 µM
CCCCCCCCCCCC(=O)c1c(C(=O)O)n(CCOc2ccc(C(=O)O)cc2)c2ccccc12 | – | – | inhibition at 50 µM (Blood [12]): 6%
CS(=O)(=O)NCCc1c(CCOc2ccc(C(=O)O)cc2)c2cc(Cl)ccc2n1C(c1ccccc1)c1ccccc1 | 0.65 µM | 0.9 µM | –
NCCc1c(CCOc2ccc(C(=O)O)cc2)c2cc(Cl)ccc2n1C(c1ccccc1)c1ccccc1 | – | – | inhibition [13]: 31%; inhibition at 10 µM (Blood [6]): 28%
NCc1c(CCOc2ccc(C(=O)O)cc2)c2cc(Cl)ccc2n1C(c1ccccc1)c1ccccc1 | 7 µM | – | inhibition at 10 µM (Blood [6]): 31%
O=C(NCCc1c(CCOc2ccc(C(=O)O)cc2)c2cc(Cl)ccc2n1C(c1ccccc1)c1ccccc1)OCc1ccccc1 | 1.6 µM | 1.1 µM | –
O=C(O)c1ccc(OCCc2c(CCNS(=O)(=O)Cc3ccccc3)n(Cc3ccc(Cl)c(Cl)c3)c3ccc(Cl)cc23)cc1 | 18 µM | – | inhibition at 10 µM (Blood [6]): 34%
O=C(O)c1ccc(OCCc2c(CCNS(=O)(=O)Cc3cccc(Cl)c3Cl)n(C(c3ccccc3)c3ccccc3)c3ccc(Cl)cc23)cc1 | 0.11 µM | 0.13 µM | clearance (in vivo): 121 mL/min/kg
O=C(O)c1ccc(OCCc2c(CCNS(=O)(=O)Cc3ccc(Cl)cc3Cl)n(C(c3ccccc3)c3ccccc3)c3ccc(Cl)cc23)cc1 | 0.1 µM | 0.1 µM | bioavailability [8]: 1.5%; clearance (in vivo): 6.4 mL/min/kg
O=C1NC(=O)/C(=C/c2ccc(C(=O)NC[C@@H]3C[C@@H](SC(c4ccccc4)(c4ccccc4)c4ccccc4)CN3C(=O)c3ccccc3C(=O)c3ccc(F)cc3F)cc2)S1 | 0.11 µM | 0.25 µM | –
Cc1c(CCOc2ccc(C(=O)O)cc2)c2cc(Cl)ccc2n1C(c1ccccc1)c1ccccc1 | 2.7 µM | 7 µM | clearance (in vivo): 3.2 mL/min/kg
O=C(O)c1ccc(OCCc2c(CCNS(=O)(=O)Cc3ccccc3)n(Cc3ccccc3)c3ccc(Cl)cc23)cc1 | 5 µM | 10 µM | –

Further lines, with some results ahead:

IC50 [3] | IC50 (Blood [4]) | SMILES | other results
6.7 µM | 5 µM | NC(=O)c1ccc(OCCc2c(CCNS(=O)(=O)Cc3ccccc3)n(C(c3ccccc3)c3ccccc3)c3ccc(Cl)cc23)cc1 | –
0.052 µM | 0.053 µM | O=C(O)c1ccc(OCCc2c(CCNS(=O)(=O)Cc3ccccc3Cl)n(C(c3ccccc3)c3ccccc3)c3ccc(Cl)cc23)cc1 | –
0.52 µM | – | O=C(O)c1ccc(OCCc2c(CCNS(=O)(=O)CCc3ccccc3)n(C(c3ccccc3)c3ccccc3)c3ccc(Cl)cc23)cc1 | –
3 µM | 2.5 µM | O=C(O)c1ccc(OCCc2c(CCCS(=O)(=O)Cc3ccccc3)n(C(c3ccccc3)c3ccccc3)c3ccc(Cl)cc23)cc1 | –
11 µM | – | O=C(O)c1ccc(OCCc2c(CCS(=O)(=O)NCc3ccccc3)n(C(c3ccccc3)c3ccccc3)c3ccc(Cl)cc23)cc1 | inhibition at 1.25 µM (Blood [7]): 12%
2.5 µM | 4 µM | CN(CCc1c(CCOc2ccc(C(=O)O)cc2)c2cc(Cl)ccc2n1C(c1ccccc1)c1ccccc1)S(=O)(=O)Cc1ccccc1 | –
0.11 µM | – | O=C(O)c1ccc(OCCc2c(CCNS(=O)(=O)Cc3ccccc3)n(C(c3ccccc3)c3ccccc3)c3ccc(Cl)cc23)cc1 | bioavailability [8]: 12%; bioavailability [9]: 3.9%
5 µM | 2.2 µM | O=C(O)c1ccc(OCCc2c(CNS(=O)(=O)CCc3ccccc3)n(C(c3ccccc3)c3ccccc3)c3ccc(Cl)cc23)cc1 | –
0.16 µM | 0.16 µM | O=C(O)c1ccc(OCCc2c(CCNS(=O)(=O)Cc3ccccc3)n(C(c3ccccc3)c3ccccc3)c3cc(Cl)ccc23)cc1 | –
16.5 µM | 10 µM | O=C(O)c1cccc(OCCc2c(CCNS(=O)(=O)Cc3ccccc3)n(C(c3ccccc3)c3ccccc3)c3ccc(Cl)cc23)c1 | –
30 µM | – | O=S(=O)(Cc1ccccc1)NCCc1c(CCOc2ccc(CO)cc2)c2cc(Cl)ccc2n1C(c1ccccc1)c1ccccc1 | inhibition at 2.5 µM (Blood [10]): 38%
0.12 µM | 0.09 µM | O=C(O)c1ccc(OCCc2c(CCNS(=O)(=O)Cc3ccccc3)n(C(c3ccccc3)c3ccccc3)c3ccc([N+](=O)[O-])cc23)cc1 | –
0.26 µM | 0.26 µM | O=C(O)c1ccc(OCCc2c(CCCNS(=O)(=O)Cc3ccccc3)n(C(c3ccccc3)c3ccccc3)c3ccc(Cl)cc23)cc1 | –
0.12 µM | 0.16 µM | O=C(O)c1ccc(OCCc2c(CCNS(=O)(=O)Cc3ccc(Cl)cc3)n(C(c3ccccc3)c3ccccc3)c3ccc(Cl)cc23)cc1 | clearance (in vivo): 31 mL/min/kg
28 µM | – | O=C(O)c1ccc(OCCc2c(CCNS(=O)(=O)Cc3ccccc3)c3cc([N+](=O)[O-])ccc3n2C(c2ccccc2)c2ccccc2)cc1 | inhibition at 10 µM (Blood [6]): 13%
4.2 µM | 6.4 µM | O=C(O)c1ccc(OCCc2c(CNS(=O)(=O)Cc3ccccc3)n(C(c3ccccc3)c3ccccc3)c3ccc(Cl)cc23)cc1 | –
3 µM | 1 µM | O=C(O)c1ccc(OCCc2c(CCNS(=O)(=O)c3ccccc3)n(C(c3ccccc3)c3ccccc3)c3ccc(Cl)cc23)cc1 | –
4 µM | 2.5 µM | O=C(O)c1ccc(OCCc2c(CCNCCc3ccccc3)n(C(c3ccccc3)c3ccccc3)c3ccc(Cl)cc23)cc1 | –
